# Assay results taken from ChEMBL document CHEMBL1139490, “Design, synthesis, and biological evaluation of prazosin-related derivatives as multipotent compounds” (J Med Chem, 2005).
# Experiments:
# [1] = target: T1, Alpha-1B adrenergic receptor (Homo sapiens, UniProt P35368); test: Equilibrium dissociation constant was evaluated by radio-receptor binding assays using [3H]prazosin to label cloned human alpha 1b expressed in CHO cells; assay type: cell-based
# T1 sequence (P35368 whole entry): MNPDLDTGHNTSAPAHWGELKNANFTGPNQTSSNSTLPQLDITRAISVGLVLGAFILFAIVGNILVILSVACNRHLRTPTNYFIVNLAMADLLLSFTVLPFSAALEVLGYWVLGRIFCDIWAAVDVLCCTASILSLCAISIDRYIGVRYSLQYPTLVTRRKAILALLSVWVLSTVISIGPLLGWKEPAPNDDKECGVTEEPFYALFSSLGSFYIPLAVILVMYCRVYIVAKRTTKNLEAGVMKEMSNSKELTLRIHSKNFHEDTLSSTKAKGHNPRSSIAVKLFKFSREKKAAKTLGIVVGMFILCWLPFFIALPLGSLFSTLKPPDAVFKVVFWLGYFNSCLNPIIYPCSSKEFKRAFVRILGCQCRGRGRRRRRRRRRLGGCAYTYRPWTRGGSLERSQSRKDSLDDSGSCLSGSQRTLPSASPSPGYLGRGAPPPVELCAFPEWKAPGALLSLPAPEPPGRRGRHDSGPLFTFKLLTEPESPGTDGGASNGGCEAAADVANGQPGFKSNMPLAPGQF
# [2] = target: T2, Alpha-1B adrenergic receptor (Rattus norvegicus, UniProt P15823); test: Blocking activity was assessed by antagonism of (-)-phenylephrine induced contraction of rat spleen (alpha1B adrenoceptor); assay type: functional, tissue-based; conditions: read-out: pA2 (converted)
# T2 sequence (P15823 whole entry): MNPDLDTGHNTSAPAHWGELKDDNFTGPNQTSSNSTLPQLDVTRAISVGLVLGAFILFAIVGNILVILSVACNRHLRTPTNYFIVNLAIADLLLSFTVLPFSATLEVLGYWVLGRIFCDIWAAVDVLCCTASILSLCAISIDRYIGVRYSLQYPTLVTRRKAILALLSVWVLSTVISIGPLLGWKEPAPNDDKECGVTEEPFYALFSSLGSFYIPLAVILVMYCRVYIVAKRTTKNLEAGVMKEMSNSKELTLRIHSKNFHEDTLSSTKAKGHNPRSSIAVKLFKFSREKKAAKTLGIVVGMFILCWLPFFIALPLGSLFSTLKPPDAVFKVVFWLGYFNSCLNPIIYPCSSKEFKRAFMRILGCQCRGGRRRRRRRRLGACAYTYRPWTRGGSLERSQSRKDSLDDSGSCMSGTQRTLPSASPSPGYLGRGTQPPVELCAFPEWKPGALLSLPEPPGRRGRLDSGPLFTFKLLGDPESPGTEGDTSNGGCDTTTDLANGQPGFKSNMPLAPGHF
# [3] = target: T3, Alpha-1A adrenergic receptor (Rattus norvegicus, UniProt P43140); test: Blocking activity was assessed by antagonism of (-)-noradrenaline induced contraction of rat prostatic vas deferens (alpha1A adrenoceptor); assay type: functional, tissue-based; conditions: read-out: pA2 (converted)
# T3 sequence (P43140 whole entry): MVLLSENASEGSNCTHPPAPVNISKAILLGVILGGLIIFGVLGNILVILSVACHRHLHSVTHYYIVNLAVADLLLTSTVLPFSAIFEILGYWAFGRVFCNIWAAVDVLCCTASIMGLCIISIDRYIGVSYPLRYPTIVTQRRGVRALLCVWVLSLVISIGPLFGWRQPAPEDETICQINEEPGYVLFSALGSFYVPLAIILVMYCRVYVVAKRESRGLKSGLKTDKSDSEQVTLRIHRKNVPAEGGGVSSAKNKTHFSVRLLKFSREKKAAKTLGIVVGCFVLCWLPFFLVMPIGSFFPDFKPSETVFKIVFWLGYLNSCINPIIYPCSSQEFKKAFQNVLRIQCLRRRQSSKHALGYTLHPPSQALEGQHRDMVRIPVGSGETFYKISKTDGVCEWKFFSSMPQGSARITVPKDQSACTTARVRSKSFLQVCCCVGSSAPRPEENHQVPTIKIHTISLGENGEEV
# [4] = target: T4, Alpha-1D adrenergic receptor (Homo sapiens, UniProt P25100); test: Equilibrium dissociation constant was evaluated by radio-receptor binding assays using [3H]prazosin to label cloned human alpha 1d expressed in CHO cells; assay type: cell-based
# T4 sequence (P25100 whole entry): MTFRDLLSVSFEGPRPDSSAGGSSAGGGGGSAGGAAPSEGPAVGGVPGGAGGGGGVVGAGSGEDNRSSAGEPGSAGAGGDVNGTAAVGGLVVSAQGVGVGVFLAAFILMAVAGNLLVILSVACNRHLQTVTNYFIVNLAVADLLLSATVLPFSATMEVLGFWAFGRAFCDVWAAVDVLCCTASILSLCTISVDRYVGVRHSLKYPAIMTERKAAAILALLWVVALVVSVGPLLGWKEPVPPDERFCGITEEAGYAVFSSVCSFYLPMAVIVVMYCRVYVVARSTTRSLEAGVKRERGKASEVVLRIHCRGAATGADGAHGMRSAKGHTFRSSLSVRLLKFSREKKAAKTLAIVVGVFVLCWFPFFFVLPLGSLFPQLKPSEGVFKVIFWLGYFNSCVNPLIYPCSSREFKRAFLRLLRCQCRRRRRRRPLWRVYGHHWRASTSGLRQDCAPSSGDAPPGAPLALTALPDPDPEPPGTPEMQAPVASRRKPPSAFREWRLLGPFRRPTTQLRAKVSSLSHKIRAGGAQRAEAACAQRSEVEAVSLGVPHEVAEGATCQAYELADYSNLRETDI
# [5] = system: LNCaP; test: Antioxidant activity against formation of ROS was determined in t-BuOOH treated LNCaP cells after 24 hr of incubation with compounds (1-100 uM); Not active at 100 uM; assay type: functional, cell-based, Homo sapiens
# [6] = target: T5, Alpha-1A adrenergic receptor (Homo sapiens, UniProt P35348); test: Equilibrium dissociation constant was evaluated by radio-receptor binding assays using [3H]prazosin to label cloned human alpha 1a expressed in CHO cells; assay type: cell-based
# T5 sequence (P35348 whole entry): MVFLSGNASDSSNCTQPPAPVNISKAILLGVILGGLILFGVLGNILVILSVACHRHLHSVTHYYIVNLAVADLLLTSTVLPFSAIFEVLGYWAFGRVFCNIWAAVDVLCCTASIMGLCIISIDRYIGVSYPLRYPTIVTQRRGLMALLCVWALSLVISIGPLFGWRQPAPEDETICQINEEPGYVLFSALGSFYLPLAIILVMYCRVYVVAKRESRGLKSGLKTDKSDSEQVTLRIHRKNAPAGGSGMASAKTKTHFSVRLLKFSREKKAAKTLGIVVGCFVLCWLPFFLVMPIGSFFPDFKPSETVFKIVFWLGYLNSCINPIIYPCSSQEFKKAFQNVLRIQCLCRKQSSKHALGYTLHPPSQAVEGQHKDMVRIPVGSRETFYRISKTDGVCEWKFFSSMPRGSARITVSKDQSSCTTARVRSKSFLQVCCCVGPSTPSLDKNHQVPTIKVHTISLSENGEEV
# [7] = system: LNCaP; test: Antiproliferative activity was determined by colorimetric MTS assay in LNCaP cells after 72 hr of incubation with compounds (1-100 uM); assay type: functional, cell-based; conditions: Homo sapiens
# Method in brief: (§1)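 LNCaP cells exposed 72 h to compounds (1–100 μM). Proliferation read by colorimetric MTS assay. IC50 is the concentration giving 50% inhibition of cell proliferation. Mean ± SD of three independent experiments.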
# [8] = target: T6, Alpha-1D adrenergic receptor (Rattus norvegicus, UniProt P23944); test: Blocking activity was assessed by antagonism of (-)-noradrenaline induced contraction of rat thoracic aorta (Alpha-1D adrenoceptor); assay type: functional, tissue-based; conditions: read-out: pA2 (converted)
# T6 sequence (P23944 whole entry): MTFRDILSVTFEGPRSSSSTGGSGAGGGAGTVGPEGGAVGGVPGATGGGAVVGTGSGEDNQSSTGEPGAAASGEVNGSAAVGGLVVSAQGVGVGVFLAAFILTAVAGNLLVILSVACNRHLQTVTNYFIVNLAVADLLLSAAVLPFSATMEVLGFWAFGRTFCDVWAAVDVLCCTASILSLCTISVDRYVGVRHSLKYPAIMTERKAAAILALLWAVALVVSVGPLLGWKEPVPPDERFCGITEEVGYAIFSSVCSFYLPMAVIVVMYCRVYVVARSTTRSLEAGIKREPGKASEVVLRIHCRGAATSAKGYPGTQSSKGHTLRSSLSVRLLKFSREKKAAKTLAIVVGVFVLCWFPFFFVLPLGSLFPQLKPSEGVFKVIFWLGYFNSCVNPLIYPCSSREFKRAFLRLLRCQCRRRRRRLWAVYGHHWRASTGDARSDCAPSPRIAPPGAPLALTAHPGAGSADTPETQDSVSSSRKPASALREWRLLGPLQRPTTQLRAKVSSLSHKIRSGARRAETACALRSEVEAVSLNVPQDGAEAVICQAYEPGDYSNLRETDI
# [9] = system: LNCaP; test: Antioxidant activity against formation of ROS was determined in t-BuOOH treated LNCaP cells after 24 hr of incubation with compounds (1-100 uM); assay type: functional, cell-based; conditions: Homo sapiens
# [10] = system: LNCaP; test: Antiproliferative activity was determined by colorimetric MTS assay in LNCaP cells after 72 hr of incubation with compounds (1-100 uM); Not active at 100 uM; assay type: functional, cell-based, Homo sapiens; method in brief: as §1
# [11] = system: LNCaP; test: Antioxidant activity against t-BuOOH induced ROS formation in LNCaP cells after 24 hr at 1-100 uM; Inactive at 100 uM; assay type: functional, cell-based, Homo sapiens
# [12] = system: LNCaP; test: Antiproliferative activity in MTS assay in LNCaP cells after 72 hr at 1-100 uM; Inactive at 100 uM; assay type: functional, cell-based, Homo sapiens; method in brief: as §1
SMILES,Ki [1] [nM],Kb [2] [nM],Kb [3] [nM],Ki [4] [nM],IC50 [5],Ki [6] [nM],IC50 [7] [nM],Kb [8] [nM],IC50 [9] [nM],IC50 [10],IC50 [11],IC50 [12]
COc1cc2nc(N3CCN(C(=O)C4CCSS4)CC3)nc(N)c2cc1OC (stereo not drawn),0.537,1.74,18.6,0.49,Not Active,0.813,49600,0.871,,,,
COc1cc2nc(N3CCN(C(=O)CC4CCSS4)CC3)nc(N)c2cc1OC (stereo not drawn),0.309,1.02,1,0.389,Not Active,0.288,52600,0.912,,,,
COc1cc2nc(N3CCN(C(=O)CCCCC4CCSS4)CC3)nc(N)c2cc1OC (stereo not drawn),1.26,40.7,64.6,0.891,,1.41,,12,83500,Not Active,,
COc1cc2nc(N3CCN(C4=CC(=O)c5ccccc5C4=O)CC3)nc(N)c2cc1OC,0.676,3.09,22.9,0.933,,1.26,8820,0.891,2630,,,
"COC1=CC(=O)c2ccccc2C1=O [2-Methoxy-1,4-naphthoquinone]",,,,,,,,,,,Not Active,Not Active
COc1cc2nc(N3CCNCC3)nc(N)c2cc1OC [AMINODIMETHOXYQUINAZOLINYLPIPERAZINE],,,,,Not Active,,,,,Not Active,,
"O=C(O)CCCCC1CCSS1 (stereo not drawn) [LIPOIC ACID, ALPHA]",,> 10000,> 10000,,,,,> 10000,54900,Not Active,,
COc1cc2nc(N3CCN(C(=O)c4ccco4)CC3)nc(N)c2cc1OC [PRAZOSIN],,,,,Not Active,,67500,,,,,
